Published values collected from several papers.
Protocols differ between the studies behind these lines.
Target: Alpha-glucosidase MAL12 (MAL12, Saccharomyces cerevisiae S288c, UniProt P53341)
Observed: enzyme activity
Action: inhibitor

| SMILES | technique | pH | IC50 [µM] |
| --- | --- | --- | --- |
| Cc1ccc(-c2nn(-c3ccccc3)cc2C2C3=C(CC(C)(C)CC3=O)n3c(=O)c4ccccc4c(=O)n32)cc1 (stereo not shown) | absorbance | – | 282 |
| CC(C)(CO)CC1=C(O)C(=O)c2ccccc2C1=O | – | – | > 200 |
| C[C@H]1CN(C(=O)Nc2ccc(C(F)(F)F)cc2)CCN1c1ccnc(Nc2ccc(C(F)(F)F)cc2)n1 | absorbance | pH 6.9 | 2.63 |
| Nc1c(-c2ccc(Cl)cc2)nc2ncnn2c1-c1cccs1 | absorbance | – | 82.4 |
| COc1cc(O)c2c(c1)oc(=O)c1c3cc(O)c(O)cc3oc21 | absorbance | – | 39.1 |
| C[C@H]1CN(C(=O)Nc2ccc(C(F)(F)F)cc2)CCN1c1ccnc(Nc2ccccc2O)n1 | absorbance | pH 6.9 | 5.13 |
| Nc1c(-c2ccccc2)nc2ncnn2c1-c1cccc(Cl)c1 | absorbance | – | 82.5 |
| C[C@H]1CN(C(=O)Nc2ccc(C(F)(F)F)cc2)CCN1c1ccnc(Nc2cccc([N+](=O)[O-])c2)n1 | absorbance | pH 6.9 | 1.03 |
| CCCCCCCCCCCCCC(=O)OCC(C)(C)CC1=C(O)C(=O)c2ccccc2C1=O | – | – | 5.3 |
| CC(=O)C1=C(C)n2c(=O)c3ccccc3c(=O)n2C1c1cn(-c2ccccc2)nc1-c1ccc(C)cc1 (stereo not shown) | absorbance | – | 167 |
| Cc1ccc(-c2nc3ncnn3c(-c3ccc(Cl)cc3)c2N)cc1 | absorbance | – | 54.6 |
| C[C@H]1CN(C(=O)Nc2ccc(C(F)(F)F)cc2)CCN1c1ccnc(Nc2ccc(F)cc2)n1 | absorbance | pH 6.9 | 1.82 |
| CC1(C)CC(=O)C2=C(C1)n1c(=O)c3ccccc3c(=O)n1C2c1cn(-c2ccccc2)nc1-c1ccc(Br)cc1 (stereo not shown) | absorbance | – | 353 |
| C[C@H]1CN(C(=O)Nc2ccc(C(F)(F)F)cc2)CCN1c1ccnc(Nc2ccc(Cl)c(OCc3ccccc3)c2)n1 | absorbance | pH 6.9 | 1.5 |
| COc1ccc(-c2nc3ncnn3c(-c3cccs3)c2N)cc1 | absorbance | – | 120 |
| CC(=O)C1=C(C)n2c(=O)c3ccccc3c(=O)n2C1c1cn(-c2ccccc2)nc1-c1ccc(Cl)cc1 (stereo not shown) | absorbance | – | 359 |
